The results in this text go back to ChEMBL document CHEMBL3124900, “Discovery and early clinical evaluation of BMS-605339, a potent and orally efficacious tripeptidic acylsulfonamide NS3 protease inhibitor for the treatment of hepatitis C virus infection” (J Med Chem, 2014).

One data set deals with Liver. Kind of data set: Drug uptake in intraduodenally dosed Sprague-Dawley rat liver measured per gm of tissue over 4 hrs by LC/MS/MS analysis. The data set is classed as ADME, organism-based. Conditions: in vivo, other. In outline: (§1)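 Abbreviated rat screen: surgically prepared rats were dosed intraduodenally. Plasma was sampled over 4 h, and liver was collected at the 4 h end point. Plasma was precipitated with two volumes of ACN plus internal standard. Liver was weighed and homogenized in 2 volumes of 20% Hanks buffered salt solution/80% ACN. Both were quantified by LC/MS/MS.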

Data set [1] is described as follows: AUC in intraduodenally dosed Sprague-Dawley rat plasma measured over 4 hrs by LC/MS/MS analysis. Further details: time < 4 hr, route intraduodenal. The data set is classed as ADME, organism-based. Conditions: Sprague-Dawley, plasma. Put shortly: as §1
The nature of data set [2]: Inhibition of Hepatitis C virus genotype 1a H77 recombinant NS3/4A protease expressed in Escherichia coli BL21 (DE3) cell using Ac-Asp-Glu-Asp(EDANS)-Glu-Glu-Abu[C(O)-O]-Ala-Ser-Lys(DABCYL)-NH2 as substrate by FRET assay. Also on record: species or system Hepatitis C virus (isolate H77).
The nature of data set [3]: Cytotoxicity against human HuH7 cells. The data set is classed as cell-based. To be noted: Huh-7 cells.
Another data set has as its system Hepatitis C virus. Kind of data set: Antiviral activity against Hepatitis C virus genotype 1b Con1 after 4 days by cell-based replicon assay. To be noted: isolate Con1, 96 h. The data set is classed as functional, organism-based, Hepacivirus hominis.
Data set [4] in a line: AUC in Sprague-Dawley rat at 15 mg/kg, po administered via gavage by LC/MS/MS analysis. The data set is classed as ADME, organism-based. Also on record: dose 15 mg/kg, route oral. Conditions: plasma.
A short description of data set [5]: Apparent terminal half life in Sprague-Dawley rat at 5 mg/kg, iv by LC/MS/MS analysis. Conditions: in vivo, read-out: betat1/2(app) (converted). The data set is classed as ADME, organism-based. Also on record: dose 5 mg/kg, route intravenous.
The nature of data set [6]: Oral bioavailability in Sprague-Dawley rat at 15 mg/kg administered via gavage by LC/MS/MS analysis. The data set is classed as ADME, organism-based. To be noted: in vivo.
The nature of data set [7]: Whole body plasma clearance in Sprague-Dawley rat at 5 mg/kg, iv by LC/MS/MS analysis. The data set is classed as ADME, organism-based. Also on record: dose 5 mg/kg, route intravenous.

Compound `C=C[C@@H]1C[C@]1(NC(=O)[C@@H]1C[C@@H](Oc2ncc(C)c3ccccc23)CN1C(=O)[C@@H](NC(=O)OC(C)(C)C)C(C)(C)C)C(=O)NS(=O)(=O)C1CC1` had a Drug uptake in the data set with Liver of 97240 ng. The compound further gave an AUC at 4 h in data set [1] of 0.2 µM·h. For the same compound, the IC50 in data set [2] came out at 1 nM. Also, the CC50 in data set [3] was determined as 71000 nM. Also, in the data set with Hepatitis C virus, a half-maximal effect (EC50) was put at 50 nM.

Compound `C=C[C@@H]1C[C@]1(NC(=O)[C@@H]1C[C@@H](Oc2nc(-c3ccccc3)cc3cc(OC)ccc23)CN1C(=O)[C@@H](NC(=O)OC(C)(C)C)C(C)(C)C)C(=O)NS(=O)(=O)C1CC1` yielded a Drug uptake in the data set with Liver of 72910 ng. The compound further showed an AUC at 4 h in [1] of 1.11 µM·h. In [2], the 50% inhibitory concentration (IC50) stood at 1 nM. In [3], the midpoint of cytotoxicity, the CC50, lay at 13000 nM. For the same compound, the EC50 with Hepatitis C virus was determined as 4 nM.

With `C=C[C@@H]1C[C@]1(NC(=O)[C@@H]1C[C@@H](Oc2ncc(OC)c3cc(OC)ccc23)CN1C(=O)[C@@H](NC(=O)OC(C)(C)C)C(C)(C)C)C(=O)NS(=O)(=O)C1CC1`, the AUC in [4] amounted to 0.194 µM·h. In addition, in [5], the half-life is 3.1 h. For the same compound, the IC50 in data set [2] was found to be 1 nM. This compound had a CC50 in [3] of 45000 nM. In data set [6], this compound showed a bioavailability of 2%. The same compound yielded a clearance in data set [7] of 27 mL/min/kg. For the same compound, the midpoint of the response in the data set on Hepatitis C virus, the EC50, lay at 2 nM.

With `C=C[C@@H]1C[C@]1(NC(=O)[C@@H]1C[C@@H](Oc2nccc3cc(OC)ccc23)CN1C(=O)[C@@H](NC(=O)OC(C)(C)C)C(C)C)C(=O)NS(=O)(=O)C1CC1`, the AUC in data set [4] stood at 10.5 µM·h. For the same compound, the half-life in data set [5] is 2.9 h. Also, the IC50 in data set [2] came out at 2 nM. Moreover, the CC50 in [3] was over 100000 nM. The bioavailability in data set [6] was 28%. Moreover, the clearance in [7] stood at 7.8 mL/min/kg. This compound also returned an EC50 with Hepatitis C virus of 33 nM.

In the data set with Liver, `C=C[C@@H]1C[C@]1(NC(=O)[C@@H]1C[C@@H](Oc2nccc3c(C)cccc23)CN1C(=O)[C@@H](NC(=O)OC(C)(C)C)C(C)(C)C)C(=O)NS(=O)(=O)C1CC1` yielded a Drug uptake of 160300 ng. Further, the AUC at 4 h in [1] worked out at 6.36 µM·h. The half-maximal inhibitory concentration (IC50) in data set [2] turned out to be 5 nM. In [3], this compound displayed a CC50 of 89000 nM. In addition, the concentration for a half-maximal effect (EC50) in the data set on Hepatitis C virus was determined as 40 nM.

`C=C[C@@H]1C[C@]1(NC(=O)[C@@H]1C[C@@H](Oc2nccc3cc(F)ccc23)CN1C(=O)[C@@H](NC(=O)OC(C)(C)C)C(C)(C)C)C(=O)NS(=O)(=O)C1CC1`: the Drug uptake in the data set with Liver is given as 69560 ng. Also, the area under the curve (AUC) at 4 h in data set [1] came to 1.46 µM·h. The IC50 in data set [2] amounted to 87 nM. In [3], this compound yielded a CC50 of over 100000 nM. In the data set with Hepatitis C virus, this compound displayed an EC50 of 117 nM.

In the data set on Liver, `C=C[C@@H]1C[C@]1(NC(=O)[C@@H]1C[C@@H](Oc2nccc3cc(N4CCOCC4)ccc23)CN1C(=O)[C@@H](NC(=O)OC(C)(C)C)C(C)(C)C)C(=O)NS(=O)(=O)C1CC1` had a Drug uptake of 1018 ng. Also, the AUC at 4 h in data set [1] was 0.46 µM·h. For the same compound, in [2], the IC50 was found to be 3 nM. The CC50 in [3] is over 100000 nM. This compound had an EC50 with Hepatitis C virus of 26 nM.

In the case of `CC[C@@H]1C[C@]1(NC(=O)[C@@H]1C[C@@H](Oc2nccc3cc(OC)ccc23)CN1C(=O)[C@@H](NC(=O)OC(C)(C)C)C(C)(C)C)C(=O)NS(=O)(=O)C1CC1`, the AUC in [4] is 0.58 µM·h. Further, the half-life in [5] is 4.2 h. Besides, the IC50 in data set [2] amounted to 6 nM. Also, the cytotoxic concentration (CC50) in data set [3] is over 100000 nM. In addition, the bioavailability in [6] came out at 4%. This compound also yielded a clearance in data set [7] of 17 mL/min/kg. In addition, the EC50 in the data set with Hepatitis C virus came to 22 nM.

Regarding `C=C[C@@H]1C[C@]1(NC(=O)[C@@H]1C[C@@H](Oc2nccc3ccccc23)CN1C(=O)[C@@H](NC(=O)OC(C)(C)C)C(C)(C)C)C(=O)NS(=O)(=O)C1CC1`, the exposure (AUC) in data set [4] was 2.67 µM·h. This compound also gave a Drug uptake in the data set on Liver of 28094 ng. For the same compound, the half-life in [5] was 2.2 h. Besides, in data set [1], the exposure (AUC) at 4 h amounted to 0.75 µM·h. The IC50 in data set [2] stood at 7 nM. The compound also gave a CC50 in [3] of over 100000 nM. This compound displayed a clearance in data set [7] of 19 mL/min/kg. The same compound registered an EC50 with Hepatitis C virus of 60 nM.

Broadly, the AUC is the area under the concentration-time curve, a measure of exposure. Lower therefore signals low exposure. By IC50 is commonly meant the midpoint of a concentration-inhibition curve. The term CC50 denotes the concentration at which the toxic effect on the cells reaches its halfway point. A lower CC50 goes with greater toxicity to the cells. A word on the EC50: it is the midpoint of the concentration-response curve. The low end stands for an effect from little substance, the high end for a need for much substance. Broadly, the bioavailability is the share of a dose that reaches the circulation, judged against a reference dose that is usually intravenous. Higher therefore signals good availability. What is called clearance is the volume of plasma or blood freed of the substance per unit of time. Read a low clearance as a low capacity for elimination.
